{
  "source": "ChEMBL document CHEMBL2311288",
  "about": "“Discovery of liver-targeted inhibitors of stearoyl-CoA desaturase (SCD1)” (Bioorg Med Chem Lett, 2013)",
  "data": [
    {"target": "T1, Acyl-CoA desaturase 1 (Rattus norvegicus, UniProt P07308)", "T1 sequence (P07308 whole entry)": "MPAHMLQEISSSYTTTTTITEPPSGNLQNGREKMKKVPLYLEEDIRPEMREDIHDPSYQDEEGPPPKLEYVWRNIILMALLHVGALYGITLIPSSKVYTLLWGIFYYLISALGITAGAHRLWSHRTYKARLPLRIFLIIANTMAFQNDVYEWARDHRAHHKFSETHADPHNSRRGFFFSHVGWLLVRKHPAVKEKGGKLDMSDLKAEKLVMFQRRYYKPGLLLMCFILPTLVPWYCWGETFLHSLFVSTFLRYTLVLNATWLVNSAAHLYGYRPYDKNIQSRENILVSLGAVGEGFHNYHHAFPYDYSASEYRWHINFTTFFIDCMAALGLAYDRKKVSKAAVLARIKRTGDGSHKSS", "experiment": "Inhibition of rat SCD1 by rat microsomal assay", "details": "not given", "summary_of_the_method": "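Microsomal desaturase activity was measured in 100 mM Tris HCl pH 7.3 with 2 mM NADH and [9,10-3H]stearoyl-CoA for 15 min at room temperature. The reaction was stopped on ice with trichloroacetic acid, then passed through activated charcoal, and tritium in the filtrate was counted. Compounds were tested in 2% DMSO final. Percent inhibition = (total−sample)/(total−blank)×100, with the blank set by 10⁻⁴ M of a standard inhibitor.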", "units": {"IC50": "nM"}, "values": [
      {"smiles": "CC(=O)NCC(=O)N1CCC2(CC1)CCN(Cc1ccccc1C)c1ccccc1O2", "IC50": 1200},
      {"smiles": "NC(=O)c1ccc(N2CCC3(CC2)CCN(Cc2cccc(C(F)(F)F)c2)c2ccccc2O3)nn1", "IC50": 10},
      {"smiles": "COc1ccc(C(F)(F)F)c(C(=O)N2CCN(c3ccc(C(=O)NCCCc4ccccc4)cn3)CC2)c1", "IC50": 100},
      {"smiles": "CC(=O)NCC(=O)N1CCC2(CC1)CCN(CC(C)C)c1ccccc1O2", "IC50": "> 10000"},
      {"smiles": "CC(=O)NCC(=O)N1CCC2(CC1)CCN(c1ccccc1)c1ccccc1O2", "IC50": "> 10000"},
      {"smiles": "CC(=O)NCC(=O)N1CCC2(CC1)CCN(Cc1ccc(F)cc1)c1ccccc1O2", "IC50": 460},
      {"smiles": "O=C(NCCC1CC1)c1ccc(N2CCC3(CC2)CCN(Cc2cccc(C(F)(F)F)c2)c2ccccc2O3)cc1", "IC50": 2200},
      {"smiles": "CNC(=O)c1cnc(N2CCC3(CC2)CCN(Cc2cccc(C(F)(F)F)c2)c2ccccc2O3)s1", "IC50": 3},
      {"smiles": "CC(=O)NCC(=O)N1CCC2(CC1)CCN(Cc1cccc(OC(F)(F)F)c1)c1ccccc1O2", "IC50": 680},
      {"smiles": "CC(=O)NCC(=O)N1CCC2(CC1)CCN(Cc1cccc(Cl)c1)c1ccccc1O2", "IC50": 830},
      {"smiles": "O=C(CO)Nc1ccc2ncn(Cc3ccc(Cl)c(Cl)c3)c(=O)c2c1", "IC50": 261},
      {"smiles": "CC(C)(C)c1ccc(CC(=O)N2CCC3(CC2)CCN(CC#N)c2ccccc2O3)cc1", "IC50": 440},
      {"smiles": "Cc1c(C(=O)Nc2ccn(C)n2)ncn1Cc1cccc(C(F)(F)F)c1", "IC50": 11.7},
      {"smiles": "O=C(O)c1ccc(N2CCC3(CC2)CCN(Cc2cccc(C(F)(F)F)c2)c2ccccc2O3)nn1", "IC50": 4700},
      {"smiles": "CC(C)(C)c1ccc(CN2CCC3(CCN(c4ccc(C(=O)NCCC5CC5)nn4)CC3)Oc3ccccc32)cc1", "IC50": 40},
      {"smiles": "CC(=O)NCC(=O)N1CCC2(CC1)CCN(CCc1ccccc1)c1ccccc1O2", "IC50": 1600},
      {"smiles": "O=C(NCC(=O)N1CCC2(CC1)CCN(Cc1cccc(C(F)(F)F)c1)c1ccccc1O2)c1ccco1", "IC50": 380},
      {"smiles": "O=C(NCC(=O)N1CCC2(CC1)CCN(Cc1cccc(C(F)(F)F)c1)c1ccccc1O2)c1ccccc1", "IC50": 2600},
      {"smiles": "COc1cccc(CN2CCC3(CCN(C(=O)CNC(C)=O)CC3)Oc3ccccc32)c1", "IC50": 1800},
      {"smiles": "CC(=O)NCC(=O)N1CCC2(CC1)CCN(Cc1ccccc1)c1ccccc1O2", "IC50": 1200},
      {"smiles": "O=C(NCCC1CC1)c1ccc(N2CCC3(CC2)CCN(Cc2cccc(C(F)(F)F)c2)c2ccccc2O3)nc1", "IC50": 12},
      {"smiles": "CCc1ccccc1CN1CCC2(CCN(C(=O)CNC(C)=O)CC2)Oc2ccccc21", "IC50": 430},
      {"smiles": "CC(=O)NCC(=O)N1CCC2(CC1)CCN(Cc1ccccc1F)c1ccccc1O2", "IC50": "> 10000"},
      {"smiles": "CC(=O)NCC(=O)N1CCC2(CC1)CCN(Cc1ccc(Cl)cc1)c1ccccc1O2", "IC50": "> 10000"},
      {"smiles": "CC(=O)NCC(=O)N1CCC2(CC1)CCN(Cc1cccc(C(F)(F)F)c1)c1ccccc1O2", "IC50": 32},
      {"smiles": "CC(=O)NCC(=O)N1CCC2(CC1)CCN(Cc1ccccc1Cl)c1ccccc1O2", "IC50": 1200},
      {"smiles": "CC(=O)NCC(=O)N1CCC2(CC1)CCN(Cc1ccc(C)cc1)c1ccccc1O2", "IC50": 1100},
      {"smiles": "COc1ccccc1CN1CCC2(CCN(C(=O)CNC(C)=O)CC2)Oc2ccccc21", "IC50": 2900},
      {"smiles": "O=C(O)Cn1nnc(-c2cc(N3CCC(Oc4ccccc4C(F)(F)F)CC3)no2)n1", "IC50": 3},
      {"smiles": "O=C(NCCC1CC1)c1cnc(N2CCC3(CC2)CCN(Cc2cccc(C(F)(F)F)c2)c2ccccc2O3)s1", "IC50": 930},
      {"smiles": "CC(C)(C)c1ccc(CN2CCC3(CCN(C(=O)CNC(=O)c4ccco4)CC3)Oc3ccccc32)cc1", "IC50": 19},
      {"smiles": "Fc1cccc2c1CCC1(CCN(c3ccc(-c4nnc(Cc5cccnc5)o4)nn3)CC1)O2", "IC50": 2},
      {"smiles": "CC(=O)NCC(=O)N1CCC2(CC1)CCN(Cc1cccc(F)c1)c1ccccc1O2", "IC50": "> 10000"},
      {"smiles": "CNC(=O)c1cnc(N2CCC3(CC2)CCN(Cc2ccc(C(C)(C)C)cc2)c2ccccc2O3)s1", "IC50": 4},
      {"smiles": "CCCNC(=O)c1ccc(N2CCC3(CC2)CCN(Cc2cccc(C(F)(F)F)c2)c2ccccc2O3)nn1", "IC50": 130},
      {"smiles": "CCCN1CCC2(CCN(C(=O)CNC(C)=O)CC2)Oc2ccccc21", "IC50": "> 10000"}
    ]},
    {"tested_on": "Rattus norvegicus", "experiment": "AUC in rat at 10 mg/kg", "format": "ADME, organism-based, Plasma", "parameters": "dose 10 mg/kg", "details": "in vivo", "summary_of_the_method": "(§1)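 Rats were given a single 10 mg/kg dose. Plasma exposure (AUC, Cmax) was determined, and drug concentrations in plasma, brain and liver were measured at 6 h post-dose. The liver/plasma ratio was taken from the 6 h levels.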", "units": {"AUC": "ng·h/g"}, "values": [
      {"smiles": "CNC(=O)c1cnc(N2CCC3(CC2)CCN(Cc2cccc(C(F)(F)F)c2)c2ccccc2O3)s1", "AUC": 0},
      {"smiles": "O=C(NCCC1CC1)c1ccc(N2CCC3(CC2)CCN(Cc2cccc(C(F)(F)F)c2)c2ccccc2O3)nc1", "AUC": 23}
    ]},
    {"tested_on": "not listed separately", "experiment": "Drug level in liver in rat at 10 mg/kg measured after 6 hrs", "format": "ADME, organism-based", "parameters": "dose 10 mg/kg", "details": "read-out: Drug uptake", "summary_of_the_method": "as §1", "units": {"concentration at 6 h": "ng/g"}, "values": [
      {"smiles": "O=C(NCCC1CC1)c1ccc(N2CCC3(CC2)CCN(Cc2cccc(C(F)(F)F)c2)c2ccccc2O3)nc1", "concentration at 6 h": "< 10"}
    ]},
    {"tested_on": "not listed separately", "experiment": "Cmax in rat at 10 mg/kg", "format": "ADME, organism-based", "parameters": "dose 10 mg/kg", "details": "in vivo", "summary_of_the_method": "as §1", "units": {"Cmax": "ng/g"}, "values": [
      {"smiles": "O=C(NCCC1CC1)c1ccc(N2CCC3(CC2)CCN(Cc2cccc(C(F)(F)F)c2)c2ccccc2O3)nc1", "Cmax": 45}
    ]}
  ]
}
